According to PMC2996727 (Biochemistry, 2009):

Target: T1, YfcG (Escherichia coli, UniProt P77526)
T1 sequence (P77526 1-215): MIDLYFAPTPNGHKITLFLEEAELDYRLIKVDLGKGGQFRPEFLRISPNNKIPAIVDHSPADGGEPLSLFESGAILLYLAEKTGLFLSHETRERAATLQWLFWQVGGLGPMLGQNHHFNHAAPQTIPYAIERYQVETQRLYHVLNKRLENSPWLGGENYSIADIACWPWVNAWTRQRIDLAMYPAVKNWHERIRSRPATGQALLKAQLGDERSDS
Experiment: intrinsic fluorescence titration
Assay type: binding
How it was run: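 Purified enzyme titrated with thiol and disulfide ligands at 25 °C, monitoring the protein's intrinsic fluorescence; dissociation constants derived from the titration.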

Kd: 23 ± 5 µM
SMILES: N[C@@H](CCC(=O)N[C@@H](CS(=O)(=O)O)C(=O)NCC(=O)O)C(=O)O [GSO3^−]
